Source: ChEMBL document CHEMBL1144940 (J Med Chem, 2003)
Bridge positions count the residues as written; N and C are the ends. Square brackets hold non-standard residues; d marks the D form. Peptide text beside a SMILES is read from it. d2Nal = N[C@H](Cc1ccc2ccccc2c1)C(=O)O; Pen = CC(C)(S)[C@H](N)C(=O)O; Nle = CCCC[C@H](N)C(=O)O

Assays:
Melanocortin receptor 4 [1] = target: T1, Melanocortin receptor 4 (Homo sapiens, UniProt P32245); assay: Agonist activity against human Melanocortin 4 receptor at 10 uM
Melanocortin receptor 3 [2] = target: T2, Melanocortin receptor 3 (Homo sapiens, UniProt P41968); assay: Intracellular cAMP accumulation in human Melanocortin 3 receptor functional assay.
Melanocortin receptor 3 [3] = target: T2, Melanocortin receptor 3; assay: Binding affinity against human Melanocortin 3 receptor by gamma-MCH displacement.
How it was run: (§1)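 Competition binding on intact HEK293 cells stably expressing the human receptor, seeded 50000 cells/well 48 h earlier. Lysates were gamma-counted. Ki came from competition curves; mean of duplicate experiments in triplicate.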

Melanocortin receptor 3 [4] = target: T2, Melanocortin receptor 3; assay: Agonist activity against human Melanocortin 3 receptor at 10 uM
Melanocortin receptor 5 [5] = target: T3, Melanocortin receptor 5 (Homo sapiens, UniProt P33032); assay: Binding affinity against human Melanocortin 5 receptor by gamma-MCH displacement.
How it was run: as §1

Melanocortin receptor 4 [6] = target: T1, Melanocortin receptor 4; assay: Binding affinity against Melanocortin 4 receptor by gamma-MCH displacement.
How it was run: as §1

Melanocortin receptor 4 [7] = target: T1, Melanocortin receptor 4; assay: Intracellular cAMP accumulation in Melanocortin 4 receptor functional assay.
Melanocortin receptor 5 [8] = target: T3, Melanocortin receptor 5; assay: Intracellular cAMP accumulation in human Melanocortin 5 receptor functional assay.
Melanocortin receptor 5 [9] = target: T3, Melanocortin receptor 5; assay: Agonist activity against human Melanocortin 5 receptor at 10 uM

T1 sequence (P32245 whole entry): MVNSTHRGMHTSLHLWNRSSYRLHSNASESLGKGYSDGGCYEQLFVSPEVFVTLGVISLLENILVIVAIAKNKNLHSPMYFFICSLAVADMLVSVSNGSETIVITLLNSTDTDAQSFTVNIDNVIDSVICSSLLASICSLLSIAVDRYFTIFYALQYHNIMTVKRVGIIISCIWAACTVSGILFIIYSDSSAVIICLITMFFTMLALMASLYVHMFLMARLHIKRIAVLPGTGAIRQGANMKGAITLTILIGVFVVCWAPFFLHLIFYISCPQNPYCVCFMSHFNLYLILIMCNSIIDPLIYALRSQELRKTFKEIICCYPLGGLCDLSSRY
T2 sequence (P41968 whole entry): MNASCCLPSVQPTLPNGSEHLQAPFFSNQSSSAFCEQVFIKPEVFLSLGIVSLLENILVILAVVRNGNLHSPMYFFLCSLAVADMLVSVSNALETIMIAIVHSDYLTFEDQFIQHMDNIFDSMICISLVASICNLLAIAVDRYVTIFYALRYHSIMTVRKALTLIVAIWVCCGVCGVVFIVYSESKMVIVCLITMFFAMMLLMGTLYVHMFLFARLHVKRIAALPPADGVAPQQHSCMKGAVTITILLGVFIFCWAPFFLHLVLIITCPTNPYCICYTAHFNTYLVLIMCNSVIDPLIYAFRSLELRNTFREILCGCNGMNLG
T3 sequence (P33032 whole entry): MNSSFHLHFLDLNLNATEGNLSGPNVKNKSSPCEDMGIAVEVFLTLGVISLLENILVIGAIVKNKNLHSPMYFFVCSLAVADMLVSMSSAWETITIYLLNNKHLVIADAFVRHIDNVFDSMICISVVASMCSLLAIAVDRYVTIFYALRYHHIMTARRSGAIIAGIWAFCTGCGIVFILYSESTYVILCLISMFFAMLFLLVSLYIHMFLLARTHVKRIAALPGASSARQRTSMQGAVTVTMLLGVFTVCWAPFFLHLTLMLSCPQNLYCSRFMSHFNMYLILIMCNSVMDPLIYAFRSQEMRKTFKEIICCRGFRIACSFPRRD

Activity (Melanocortin receptor 4 [1]) [%] | EC50 (Melanocortin receptor 3 [2]) [nM] | Ki (Melanocortin receptor 3 [3]) [nM] | Activity (Melanocortin receptor 3 [4]) [%] | Ki (Melanocortin receptor 5 [5]) [nM] | Ki (Melanocortin receptor 4 [6]) [nM] | EC50 (Melanocortin receptor 4 [7]) [nM] | EC50 (Melanocortin receptor 5 [8]) [nM] | Activity (Melanocortin receptor 5 [9]) [%] | SMILES
100 | 12 | 12 | 40 | > 4800 | 4.6 | 44 | > 10000 |  | CCCC[C@H](NC(=O)[C@@H](NC(=O)[C@@H](N)Cc1ccc(O)cc1)C(C)C)C(=O)NCC(=O)N[C@@H](Cc1c[nH]cn1)C(=O)N[C@H](Cc1ccc2ccccc2c1)C(=O)N[C@@H](CCCN=C(N)N)C(=O)N[C@H](Cc1ccc2ccccc2c1)C(=O)N[C@@H](CC(=O)O)C(=O)N[C@@H](CCCN=C(N)N)C(=O)N[C@@H](Cc1ccccc1)C(=O)NCC(N)=O
 | 4.2 | 6.8 |  | 27 | 2.5 | 170 | 3.2 |  | CCCC[C@H](NC(=O)[C@@H](NC(=O)[C@@H](N)Cc1ccc(O)cc1)C(C)C)C(=O)N[C@H]1CSSC[C@@H](C(=O)N[C@@H](CCCNC(=N)N)C(=O)N[C@@H](Cc2ccccc2)C(=O)NCC(N)=O)NC(=O)[C@H](Cc2c[nH]c3ccccc23)NC(=O)[C@H](CCCNC(=N)N)NC(=O)[C@H](Cc2ccccc2)NC(=O)[C@H](Cc2cnc[nH]2)NC1=O
 | > 10000 | > 10000 |  | > 3900 | > 10000 | > 10000 | > 10000 |  | CC(C)[C@H](NC(=O)[C@@H](N)Cc1ccc(O)cc1)C(=O)N[C@H]1CSSC[C@H](C(=O)N[C@@H](CCCN=C(N)N)C(=O)N[C@@H](Cc2ccccc2)C(=O)NCC(N)=O)NC(=O)[C@H](Cc2c[nH]c3ccccc23)NC(=O)[C@H](CCCN=C(N)N)NC(=O)[C@H](Cc2ccccc2)NC(=O)[C@H](Cc2c[nH]cn2)NC(=O)CNC1=O
 |  |  |  |  |  |  |  | 100 | CCCC[C@H](NC(=O)[C@@H](NC(=O)[C@@H](N)Cc1ccc(O)cc1)C(C)C)C(=O)NCC(=O)N[C@@H](CCN)C(=O)N[C@@H](Cc1ccccc1)C(=O)N[C@@H](CCCN=C(N)N)C(=O)N[C@H](Cc1ccc2ccccc2c1)C(=O)N[C@@H](CC(=O)O)C(=O)N[C@@H](CCCN=C(N)N)C(=O)N[C@@H](Cc1ccccc1)C(=O)NCC(N)=O
 | 210 | 1600 |  | 210 | 1200 | 360 | 140 |  | CCCC[C@H](NC(=O)[C@@H](NC(=O)[C@@H](N)Cc1ccc(O)cc1)C(C)C)C(=O)N[C@@H]1CSSC[C@@H](C(=O)N[C@@H](CCCNC(=N)N)C(=O)N[C@@H](Cc2ccccc2)C(=O)NCC(N)=O)NC(=O)[C@H](Cc2c[nH]c3ccccc23)NC(=O)[C@H](CCCNC(=N)N)NC(=O)[C@H](Cc2ccccc2)NC(=O)[C@H](Cc2cnc[nH]2)NC1=O
 | > 10000 | 480 |  | 480 | > 10000 | > 10000 | > 10000 |  | CC(C)[C@H](NC(=O)[C@@H](N)Cc1ccc(O)cc1)C(=O)N[C@H]1CSSC(C)(C)[C@@H](C(=O)N[C@@H](CCCNC(=N)N)C(=O)N[C@@H](Cc2ccccc2)C(=O)NCC(N)=O)NC(=O)[C@H](Cc2c[nH]c3ccccc23)NC(=O)[C@H](CCCNC(=N)N)NC(=O)[C@H](Cc2ccccc2)NC(=O)[C@H](Cc2cnc[nH]2)NC(=O)CNC1=O (H-YVCGHFRW[Pen]RFG-NH2; disulfide 3-9)
 | 36 | 68 |  | 210 | 22 | 9 | 450 |  | CC(C)[C@H](NC(=O)[C@@H](N)Cc1ccc(O)cc1)C(=O)N[C@H]1CSSC[C@@H](C(=O)N[C@@H](CCCN=C(N)N)C(=O)N[C@@H](Cc2ccccc2)C(=O)NCC(N)=O)NC(=O)[C@H](Cc2c[nH]c3ccccc23)NC(=O)[C@H](CCCN=C(N)N)NC(=O)[C@H](Cc2ccccc2)NC(=O)[C@H](Cc2c[nH]cn2)NC(=O)CNC1=O
 |  |  | 77 |  |  |  |  |  | CC(C)[C@H](NC(=O)[C@@H](N)Cc1ccc(O)cc1)C(=O)N[C@H]1C(=O)NCC(=O)N[C@@H](Cc2c[nH]cn2)C(=O)N[C@H](Cc2ccccc2)C(=O)N[C@@H](CCCN=C(N)N)C(=O)N[C@@H](Cc2c[nH]c3ccccc23)C(=O)N[C@H](C(=O)N[C@@H](CCCN=C(N)N)C(=O)N[C@@H](Cc2ccccc2)C(=O)NCC(N)=O)CSSC1(C)C
 | > 10000 | 3400 |  | 120 | 4800 | > 10000 | 1.8 |  | CCCC[C@H](NC(=O)[C@@H](NC(=O)[C@@H](N)Cc1ccc(O)cc1)C(C)C)C(=O)NCC(=O)NC(C)(C)C(=O)N[C@@H](Cc1ccccc1)C(=O)N[C@@H](CCCN=C(N)N)C(=O)N[C@H](Cc1ccc2ccccc2c1)C(=O)N[C@@H](CC(=O)O)C(=O)N[C@@H](CCCN=C(N)N)C(=O)N[C@@H](Cc1ccccc1)C(=O)NCC(N)=O
46 | > 10000 | > 10000 |  | > 3900 | 460 | 250 | > 10000 |  | CC(C)[C@H](NC(=O)[C@@H](N)Cc1ccc(O)cc1)C(=O)NC1CSSCC(C(=O)N[C@@H](CCCN=C(N)N)C(=O)N[C@@H](Cc2ccccc2)C(=O)NCC(N)=O)NC(=O)[C@H](Cc2c[nH]c3ccccc23)NC(=O)[C@H](CCCN=C(N)N)NC(=O)[C@@H](Cc2ccccc2)NC(=O)[C@H](Cc2c[nH]cn2)NC(=O)CNC1=O (stereo in doubt)
 | 19 | 150 |  | 150 | > 10000 | 200 | 74 |  | CCCC[C@H](NC(=O)[C@@H](NC(=O)[C@@H](N)Cc1ccc(O)cc1)C(C)C)C(=O)N[C@@H]1C(=O)N[C@@H](Cc2c[nH]cn2)C(=O)N[C@@H](Cc2ccccc2)C(=O)N[C@@H](CCCN=C(N)N)C(=O)N[C@@H](Cc2c[nH]c3ccccc23)C(=O)N[C@H](C(=O)N[C@@H](CCCN=C(N)N)C(=O)N[C@@H](Cc2ccccc2)C(=O)NCC(N)=O)CSSC1(C)C (H-YV[Nle][Pen]HFRWCRFG-NH2; disulfide 4-9)
105 |  |  |  |  | 62 |  |  |  | CCCC[C@H](NC(=O)[C@@H](NC(=O)[C@@H](N)Cc1ccc(O)cc1)C(C)C)C(=O)NCC(=O)N[C@@H](Cc1c[nH]cn1)C(=O)N[C@@H](Cc1ccccc1)C(=O)N[C@@H](CCCN=C(N)N)C(=O)N[C@@H](Cc1c[nH]c2ccccc12)C(=O)N[C@@H](CC(=O)O)C(=O)N[C@@H](CCCN=C(N)N)C(=O)N[C@@H](Cc1ccccc1)C(=O)NCC(N)=O
100 | > 10000 | 0.81 |  | 1 |  |  |  |  | CCCC[C@H](NC(=O)[C@@H](NC(=O)[C@@H](N)Cc1ccc(O)cc1)C(C)C)C(=O)NCC(=O)N[C@@H](Cc1c[nH]cn1)C(=O)N[C@H](Cc1ccc2ccccc2c1)C(=O)N[C@@H](CCCN=C(N)N)C(=O)N[C@@H](Cc1c[nH]c2ccccc12)C(=O)N[C@@H](CC(=O)O)C(=O)N[C@@H](CCCN=C(N)N)C(=O)N[C@@H](Cc1ccccc1)C(=O)NCC(N)=O
100 |  | 0.2 | 70 | 14 | 0.22 |  |  |  | CCCC[C@H](NC(=O)[C@@H](NC(=O)[C@@H](N)Cc1ccc(O)cc1)C(C)C)C(=O)NCC(=O)N1CCC[C@H]1C(=O)N[C@H](Cc1ccc2ccccc2c1)C(=O)N[C@@H](CCCN=C(N)N)C(=O)N[C@@H](Cc1c[nH]c2ccccc12)C(=O)N[C@@H](CC(=O)O)C(=O)N[C@@H](CCCN=C(N)N)C(=O)N[C@@H](Cc1ccccc1)C(=O)NCC(N)=O (H-YV[Nle]GP[d2Nal]RWDRFG-NH2)
92 |  |  | 93 |  |  |  |  | 16 | CC(C)[C@H](NC(=O)[C@@H](N)Cc1ccc(O)cc1)C(=O)N[C@@H]1CSSC[C@@H](C(=O)N[C@@H](CCCN=C(N)N)C(=O)N[C@@H](Cc2ccccc2)C(=O)NCC(N)=O)NC(=O)[C@H](Cc2c[nH]c3ccccc23)NC(=O)[C@H](CCCN=C(N)N)NC(=O)[C@@H](Cc2ccccc2)NC(=O)[C@H](Cc2c[nH]cn2)NC(=O)CNC1=O
 | 240 | 5.5 |  | 8.8 | 9.6 | 340 | 200 |  | CCCC[C@H](NC(=O)[C@@H](NC(=O)[C@@H](N)Cc1ccc(O)cc1)C(C)C)C(=O)N[C@H]1CC(=O)NCCCC[C@@H](C(=O)N[C@@H](CCCN=C(N)N)C(=O)N[C@@H](Cc2ccccc2)C(=O)NCC(N)=O)NC(=O)[C@H](Cc2c[nH]c3ccccc23)NC(=O)[C@H](CCCN=C(N)N)NC(=O)[C@H](Cc2ccccc2)NC(=O)[C@H](Cc2c[nH]cn2)NC1=O
 | 2400 | 15 | 31 | 17 | 1.5 | > 10000 | 28 | 80 | CCCC[C@H](NC(=O)[C@@H](NC(=O)[C@@H](N)Cc1ccc(O)cc1)C(C)C)C(=O)NCC(=O)N[C@@H](Cc1c[nH]cn1)C(=O)N[C@@H](Cc1ccccc1)C(=O)N[C@@H](CCCN=C(N)N)C(=O)N[C@H](Cc1ccc2ccccc2c1)C(=O)N[C@@H](CC(=O)O)C(=O)N[C@@H](CCCN=C(N)N)C(=O)N[C@@H](Cc1ccccc1)C(=O)NCC(N)=O
 | 39 | 240 |  | 220 | > 10000 | 83 | 270 |  | CCCC[C@H](NC(=O)[C@@H](NC(=O)[C@@H](N)Cc1ccc(O)cc1)C(C)C)C(=O)N[C@H]1CSSC[C@H](C(=O)N[C@@H](CCCN=C(N)N)C(=O)N[C@@H](Cc2ccccc2)C(=O)NCC(N)=O)NC(=O)[C@H](Cc2c[nH]c3ccccc23)NC(=O)[C@H](CCCN=C(N)N)NC(=O)[C@H](Cc2ccccc2)NC(=O)[C@H](Cc2c[nH]cn2)NC1=O
 | 400 | 150 |  | 1700 | 12 | > 10000 | > 10000 |  | CC(C)[C@H](NC(=O)[C@@H](N)Cc1ccc(O)cc1)C(=O)N[C@@H]1C(=O)NCC(=O)N[C@@H](Cc2cnc[nH]2)C(=O)N[C@@H](Cc2ccccc2)C(=O)N[C@@H](CCCNC(=N)N)C(=O)N[C@@H](Cc2c[nH]c3ccccc23)C(=O)N[C@H](C(=O)N[C@@H](CCCNC(=N)N)C(=O)N[C@@H](Cc2ccccc2)C(=O)NCC(N)=O)CSSC1(C)C
